The nature of data set [1]: Half life in human plasma at 1 uM by HPLC-MS/MS method. Format: ADME, cell-free. The method, boiled down:
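Human plasma preincubated 10 min with pH 7.4 phosphate buffer at 37 °C. Compound added at final 1 μM and sampled at 0, 0.5, 1, 1.5 and 2 h into acetonitrile. Centrifuged and analysed by HPLC-MS/MS. t1/2 is the mean of two experiments.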

Data set [2] is described as follows: Selectivity index, ratio of CC50 for human TZM-bl cells to EC50 for CCR5 tropic HIV1 BaL infected in human TZM-bl cells. Format: toxicity, cell-based. The note with it: read-out: Ratio CC50/EC50.
Data set [3] in a line: Cytotoxicity against human PHA-stimulated PBMC assessed as cell viability by tetrazolium dye assay. The format is cell-based.
Data set [4] can be described thus: Selectivity index, ratio of CC50 for HEL cells to EC50 for thymidine kinase expressing Varicella-Zoster virus Oka. Format: toxicity. Particulars: human, read-out: Ratio CC50/EC50. An outline of the steps:
(§1)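 HEL fibroblast monolayers inoculated with 100 CCID50 HCMV (AD-169, Davis) or 20 PFU VZV (TK+ Oka, TK− 07-1). Adsorbed 1–2 h, inoculum removed, then incubated with compound dilutions. HCMV cytopathicity or VZV plaques scored once untreated infected controls reached completion. EC50 is 50% reduction. SI is CC50/EC50, and the potency ratio is the ratio of EC50s.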

Data set [5] deals with Human immunodeficiency virus 1. In words: Potency index, ratio of (S)-9-[3-Fluoro-2-(phosphonomethoxy)propyl]adenine EC50 to compound EC50 for CXCR4-tropic HIV-1 NL4-3 infected in human TZM-bl cells. Format: functional.
Data set [6] in a line: Selectivity index, ratio of CC50 for human TZM-bl cells to EC50 for CXCR4-tropic HIV-1 NL4-3 infected in human TZM-bl cells. Format: toxicity, cell-based. The note with it: read-out: Ratio CC50/EC50.
The nature of data set [7]: Half life in human liver microsomes at 0.1 uM in presence of NADPH by HPLC-MS/MS method. The format is ADME, microsome. The method, boiled down:
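Pooled human liver microsomes preincubated 10 min at 37 °C with an NADPH-regenerating system (1 mM NADP, 5 mM G6P, G6PDH) in pH 7.4 phosphate with 3 mM MgCl2 and 1 mM EDTA. Compound added at final 0.1 μM and sampled at 0–60 min into acetonitrile/methanol. Analysed by HPLC-MS/MS, mean of two experiments.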

Data set [8] deals with Human immunodeficiency virus 1. In words: Antiviral activity against CCR5 tropic HIV1 BaL infected in human PHA-stimulated PBMC assessed as inhibition of viral replication by measuring reduction in p24 antigen production preincubated with cells for 30 mins followed by viral infection measured on day 10 post infection in presence of IL-2 by ELISA. Format: functional. The note with it: Human immunodeficiency virus 1, BaL. An outline of the steps:
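PBMCs stimulated with 2 μg/mL PHA for 3 days at 37 °C, then 5 × 10^5 cells/ml preincubated 30 min at 37 °C with serial compound dilutions plus 2 ng/mL IL-2. Infected with 1500 pg/well HIV-1 BaL or 500 pg/well other isolates. IL-2 re-added on days 3 and 6. Supernatant p24 Ag measured by ELISA at day 10. EC50 is 50% inhibition of replication.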
(In general: ELISA stands for enzyme-linked immunosorbent assay.)

A short description of data set [9]: Stability of the compound in phosphate buffer of pH 8 at 1 mg after 14 hrs by 31P NMR spectroscopy. The format is physicochemical. Particulars: read-out: Stability. An outline of the steps:
(§2)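 1 mg compound in 0.2 mL acetone-d6 plus 0.3 mL pH 8 buffer (0.1 M Na2HPO4 adjusted with 0.1 M HCl). In situ 31P NMR (202 MHz) at 37 °C, spectra every 30 min over 14 h.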

The nature of data set [10]: Stability of the compound in pH 1 buffer at 2 mg after 5 hrs by 31P NMR spectroscopy. The format is physicochemical. Particulars: pH 1, 5 h. An outline of the steps:
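2.0 mg compound in 0.2 mL acetone-d6 plus 0.3 mL pH 1 buffer (equal parts 0.2 M HCl and 0.2 M KCl). In situ 31P NMR (202 MHz) at 37 °C, spectra every 30 min over 14 h.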

Data set [11] relates to Human alphaherpesvirus 3. Nature of the data set: Potency index, ratio of (S)-9-[3-Fluoro-2-(phosphonomethoxy)propyl]adenine EC50 to compound EC50 for thymidine kinase deficient Varicella-Zoster virus 07-1. Format: functional. The method, boiled down: as §1
In data set [12] the test system is Hepatitis B virus. In words: Antiviral activity against HBV ayw1 infected in human HepG2(2.2.15) cells assessed as reduction in viral replication by measuring extracellular viral DNA copy number after 6 days by real-time qPCR method. The format is functional, cell-based. Particulars: ayw1, HepG2 2.2.15, 144 h. An outline of the steps:
(§3)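 HepG2.2.15 cells (two copies of HBV ayw1 genome), 1.5 × 10^4/well in DMEM with 2% FBS and 380 μg/mL G418. After 16–24 h, compound added in triplicate, medium with compound renewed at day 3. Supernatant collected at day 6, Pronase-treated, and extracellular HBV DNA measured by TaqMan qPCR (precore/core) against an HBV DNA standard curve. EC50/EC90 derived; CC50 by MTS uptake.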
Background: In qPCR the cycle at which signal appears reflects the starting amount.

The nature of data set [13]: Cytotoxic activity against HEL cells assessed as reduction in cell proliferation after 3 days by coulter counting method. The format is cell-based. Particulars: human. The method, boiled down: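 HEL cells seeded at 5 × 10^3/well, grown 24 h, then given compound for 3 days at 37 °C. Cell number counted by Coulter counter. CC50 is 50% reduction of proliferation relative to untreated controls, read from graphic plots.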

Data set [14] in a line: Stability of the compound in phosphate buffer of pH 8 at 1 mg after 1 hr by 31P NMR spectroscopy. Format: physicochemical. Particulars: pH 8, 1 h. An outline of the steps: as §2
Data set [15] can be described thus: Selectivity index, ratio of CC50 for HepG2.2.15 cells to EC50 for HBV ayw1 infected in human HepG2(2.2.15) cells assessed as reduction in viral replication by measuring extracellular viral DNA copy. An outline of the steps: as §3

As a reminder, the half-life is how long it takes for the measured level to halve. By CC50 is commonly meant the concentration that lowers cell viability or growth by half. What is called IC50 is the concentration that gives 50% inhibition. For orientation: EC50 means the concentration that produces a half-maximal response. Usually EC90 stands for the concentration at which the effect reaches the 90% level.

The compound `CCCCCOC(=O)C[C@H](NP(=O)(CO[C@H](CF)Cn1cnc2c(N)ncnc21)Oc1ccccc1)C(=O)OCCCCC` (stereo partly specified) returned a half-life at 1 µM in data set [1] of 89 min. Also, the selectivity ratio in data set [2] is 7910; in data set [4], 39; in data set [6], 3320. Besides, the CC50 in data set [3] turned out to be 2480 nM. For the same compound, the “Ratio EC50” value in [5] is 600; in data set [11] it was 2000. For the same compound, the half-life at 0.1 µM in data set [7] amounted to 2 min. Besides, the IC50 in [8] was found to be 22 nM. The remaining at 14 h in data set [9] is 58%. For the same compound, the Stability result in [10] and in [14] was “Stable” in each case. Also, in data set [12], the EC50 turned out to be 10 nM. Further, in [12], the concentration for an effect of 90% (EC90) was 1970 nM. Also, the CC50 at 72 h in data set [13] stood at 1960 nM. Besides, the “Ratio CC50/EC50” value in [15] is given as 2256.

Values taken from ChEMBL document CHEMBL4038313, “Expanding the Antiviral Spectrum of 3-Fluoro-2-(phosphonomethoxy)propyl Acyclic Nucleoside Phosphonates: Diamyl Aspartate Amidate Prodrugs” (J Med Chem, 2017).
